Experimental data taken from ChEMBL document CHEMBL5608187, “Discovery of pyridoquinoxaline-based new P-gp inhibitors as coadjutant against Multi Drug Resistance in cancer” (Eur J Med Chem, 2024).
Active and inactive are the calls of the source. The calls are words filed in the database; no cut-off is given here.

Assays:
[1] = target: T1, ATP-dependent translocase ABCB1 (Homo sapiens, UniProt P08183); assay: Inhibition of P-gp in human A498 cells assessed as increase in green fluorescence intensity at 0.1 to 10 uM incubated for 15 mins followed by incubation with EFFLUX-ID Green Detection Reagent and Hoeschst-33342 dye and measured after 30 mins by fluorescence analysis; format: cell-based; conditions: a498, 0.25 h, dose 0.1-10 µM
Method in brief: (§1)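 5000 cells/well in phenol-red-free medium plated 24 h before; compounds 0.1, 1, 10 µM for 15 min, then EFLUXX-ID Green reagent (1:200) plus Hoechst-33342 1 µg/mL, 30 min 37 °C. Widefield imaging; median green intensity from 250 cells per well normalized to untreated wells. Mean ± SD of three wells; one-tailed t-test.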

[2] = target: T1, ATP-dependent translocase ABCB1; assay: Inhibition of P-gp in human HCT-15 cells assessed as increase in green fluorescence intensity at 0.1 to 10 uM incubated for 15 mins followed by incubation with EFFLUX-ID Green Detection Reagent and Hoeschst-33342 dye and measured after 30 mins by fluorescence analysis; format: cell-based; conditions: hct-15, 0.25 h, dose 0.1-10 µM; method in brief: as §1
[3] = target: T1, ATP-dependent translocase ABCB1; assay: Inhibition of P-gp in human HT1197 cells assessed as increase in green fluorescence intensity at 0.1 to 10 uM incubated for 15 mins followed by incubation with EFFLUX-ID Green Detection Reagent and Hoeschst-33342 dye and measured after 30 mins by fluorescence analysis; format: cell-based; conditions: ht1197, 0.25 h, dose 0.1-10 µM; method in brief: as §1
A704 [4] = assay: Coadjutant activity against multidrug resistance in human A704 cells assessed as potentiation of vincristine-induced cell growth inhibition at 0.25 to 4 uM incubated for 72 hrs in presence of 0.2 uM vincristine by SiR-DNA/CellTox Green Dye based fluorescence analysis; format: functional; conditions: dose 0.25-4 µM
Method in brief: (§2)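 Growth by live-cell imaging: 500 cells/well plated with SiR-DNA and CellTox Green dye; serial dilutions in phenol-red-free complete medium added next day. Imaged at addition and at 72 h. Live cells = SiR-DNA nuclei minus CellTox-positive dead cells; percentage growth calculated. Three technical replicates; two-tailed t-test. Inhibitor paired with anticancer drug at fixed or scaled levels.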

A498 [5] = assay: Coadjutant activity against multidrug resistance in human A498 cells assessed as potentiation of vincristine-induced cell growth inhibition at 0.25 to 4 uM incubated for 72 hrs in presence of 0.2 uM vincristine by SiR-DNA/CellTox Green Dye based fluorescence analysis; format: functional; conditions: dose 0.25-4 µM; method in brief: as §2
HuP-T3 = assay: Coadjutant activity against multidrug resistance in human Hup-T3 cells assessed as potentiation of vincristine-induced cell growth inhibition by measuring cell growth at 4 uM incubated for 72 hrs in presence of 0.02 to 20 uM vincristine by SiR-DNA/CellTox Green Dye based fluorescence analysis; format: functional; parameters: scale not given: the % may be the effect or the level left; method in brief: as §2
MeWo [6] = assay: Coadjutant activity against multidrug resistance in human MeWo cells assessed as potentiation of vincristine-induced cell growth inhibition at 4 uM incubated for 72 hrs in presence of 0.02 to 20 uM vincristine by SiR-DNA/CellTox Green Dye based fluorescence analysis; format: functional; method in brief: as §2
U-87 MG = assay: Coadjutant activity against multidrug resistance in human U-87 MG cells assessed as potentiation of vincristine-induced cell growth inhibition at 4 uM incubated for 72 hrs in presence of 0.02 to 20 uM vincristine by SiR-DNA/CellTox Green Dye based fluorescence analysis; format: functional; conditions: U-87MG ATCC; method in brief: as §2
A498 [7] = assay: Coadjutant activity against multidrug resistance in human A498 cells assessed as potentiation of vincristine-induced cell growth inhibition by measuring cell growth at 4 uM incubated for 72 hrs in presence of 0.02 to 20 uM vincristine by SiR-DNA/CellTox Green Dye based fluorescence analysis; format: functional; parameters: scale not given: the % may be the effect or the level left; method in brief: as §2
A704 [8] = assay: Coadjutant activity against multidrug resistance in human A704 cells assessed as potentiation of vincristine-induced cell growth inhibition by measuring cell growth at 4 uM incubated for 72 hrs in presence of 0.02 to 20 uM vincristine by SiR-DNA/CellTox Green Dye based fluorescence analysis; format: functional; parameters: scale not given: the % may be the effect or the level left; method in brief: as §2
SK-HEP1 = assay: Cytotoxicity against human SK-HEP1 cells assessed as inhibition of cell growth at 4 uM incubated for 72 hrs by SiR-DNA/CellTox Green Dye based fluorescence analysis; format: toxicity; conditions: sk-hep1, 72 h
Method in brief: (§3)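 Single-agent control at 4 µM, no anticancer drug. 500 cells/well with SiR-DNA and CellTox Green; imaged at addition and 72 h. Live count = total nuclei minus dead cells, expressed as percent growth. Three technical replicates.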

MeWo [9] = assay: Cytotoxicity against human MeWo cells assessed as inhibition of cell growth at 4 uM incubated for 72 hrs by SiR-DNA/CellTox Green Dye based fluorescence analysis; format: toxicity; method in brief: as §3
[10] = Cytotoxicity against human A498 cells assessed as inhibition of cell growth at 4 uM incubated for 72 hrs by SiR-DNA/CellTox Green Dye based fluorescence analysis relative to control; format: toxicity; method in brief: as §3
A498 [11] = assay: Coadjutant activity against multidrug resistance in human A498 cells assessed as potentiation of etoposide-induced cell growth inhibition at 4 uM incubated for 72 hrs in presence of 0.04 to 40 uM etoposide by SiR-DNA/CellTox Green Dye based fluorescence analysis; format: functional; method in brief: as §2
SK-N-SH = assay: Coadjutant activity against multidrug resistance in human SK-N-SH cells assessed as potentiation of etoposide-induced cell growth inhibition at 4 uM incubated for 72 hrs in presence of 0.04 to 40 uM etoposide by SiR-DNA/CellTox Green Dye based fluorescence analysis; format: functional; method in brief: as §2
HT-29 = assay: Coadjutant activity against multidrug resistance in human HT-29 cells assessed as potentiation of cisplatin-induced cell growth inhibition at 4 uM incubated for 72 hrs in presence of 0.1 to 100 uM cisplatin by SiR-DNA/CellTox Green Dye based fluorescence analysis; format: functional
Method in brief: (§4)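 Cisplatin co-treatment, 72 h imaging growth assay (SiR-DNA nuclei minus CellTox Green dead cells, 500 cells/well, phenol-red-free medium). Combinations: inhibitor fixed with cisplatin 0.1–100 µM, or cisplatin fixed at 0.25 µM with inhibitor 0.25–4 µM. Three technical replicates, mean ± SD; two-tailed t-test.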

HCT-116 = assay: Coadjutant activity against multidrug resistance in human HCT-116 cells assessed as potentiation of cisplatin-induced cell growth inhibition at 4 uM incubated for 72 hrs in presence of 0.1 to 100 uM cisplatin by SiR-DNA/CellTox Green Dye based fluorescence analysis; format: functional; method in brief: as §4
[12] = target: Voltage-dependent L-type calcium channel subunit alpha-1C (Rattus norvegicus, UniProt P22002); assay: Inhibition of Cav1.2 in Wistar rat tail artery smooth muscle cells assessed as inhibition of Ba2+ current at 0.3 to 10 uM at holding potential of -50 mV by whole cell patch clamp analysis; format: toxicity, tissue-based; conditions: dose 0.3-10 µM
Method in brief: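 Freshly dissociated rat tail main artery myocytes (collagenase XI, 37 °C). Whole-cell patch clamp, 20–22 °C; Cs-based internal, external with 30 mM TEA and 5 mM Ba2+. IBa1.2 evoked by 250-ms steps to 10 mV from −50 mV at 0.067 Hz; compound added cumulatively 0.3–10 µM; leak subtracted using 10 µM nifedipine. Amplitude as percent of control, n = 5.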

T1 sequence (P08183 whole entry): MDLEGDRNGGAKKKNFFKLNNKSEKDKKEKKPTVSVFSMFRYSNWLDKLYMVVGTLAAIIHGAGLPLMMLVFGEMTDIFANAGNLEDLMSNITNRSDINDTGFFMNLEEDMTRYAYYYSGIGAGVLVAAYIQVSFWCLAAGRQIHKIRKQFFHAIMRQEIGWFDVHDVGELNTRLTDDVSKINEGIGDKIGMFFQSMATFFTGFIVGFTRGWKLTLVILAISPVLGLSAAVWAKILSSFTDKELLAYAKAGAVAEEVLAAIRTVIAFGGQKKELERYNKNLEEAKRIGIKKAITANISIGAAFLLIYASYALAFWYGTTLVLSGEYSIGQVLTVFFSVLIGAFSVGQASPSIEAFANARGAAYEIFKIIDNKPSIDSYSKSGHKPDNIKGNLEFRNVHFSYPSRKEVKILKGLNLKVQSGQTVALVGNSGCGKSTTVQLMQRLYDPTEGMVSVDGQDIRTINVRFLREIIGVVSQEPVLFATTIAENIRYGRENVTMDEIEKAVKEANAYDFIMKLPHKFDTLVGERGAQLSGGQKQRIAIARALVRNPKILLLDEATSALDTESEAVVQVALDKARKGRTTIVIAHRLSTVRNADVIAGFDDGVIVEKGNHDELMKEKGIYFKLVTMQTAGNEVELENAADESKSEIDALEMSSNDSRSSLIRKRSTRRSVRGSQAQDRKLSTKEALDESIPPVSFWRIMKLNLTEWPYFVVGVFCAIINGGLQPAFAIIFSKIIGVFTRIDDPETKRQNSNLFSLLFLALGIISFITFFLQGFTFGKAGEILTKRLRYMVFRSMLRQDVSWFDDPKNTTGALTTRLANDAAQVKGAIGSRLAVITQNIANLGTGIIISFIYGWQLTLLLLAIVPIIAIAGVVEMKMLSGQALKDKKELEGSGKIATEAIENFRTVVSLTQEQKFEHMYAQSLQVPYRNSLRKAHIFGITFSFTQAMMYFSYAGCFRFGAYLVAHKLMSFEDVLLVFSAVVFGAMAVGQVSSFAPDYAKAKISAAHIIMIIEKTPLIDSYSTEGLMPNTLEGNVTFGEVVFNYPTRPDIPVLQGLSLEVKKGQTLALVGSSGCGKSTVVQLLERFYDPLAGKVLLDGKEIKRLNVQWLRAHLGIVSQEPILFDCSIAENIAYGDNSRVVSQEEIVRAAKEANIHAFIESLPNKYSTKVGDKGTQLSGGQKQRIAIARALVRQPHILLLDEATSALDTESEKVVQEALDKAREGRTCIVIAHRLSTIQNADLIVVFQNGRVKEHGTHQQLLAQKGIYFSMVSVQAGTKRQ
Chain of Voltage-dependent L-type calcium channel subunit alpha-1C (P22002 whole entry): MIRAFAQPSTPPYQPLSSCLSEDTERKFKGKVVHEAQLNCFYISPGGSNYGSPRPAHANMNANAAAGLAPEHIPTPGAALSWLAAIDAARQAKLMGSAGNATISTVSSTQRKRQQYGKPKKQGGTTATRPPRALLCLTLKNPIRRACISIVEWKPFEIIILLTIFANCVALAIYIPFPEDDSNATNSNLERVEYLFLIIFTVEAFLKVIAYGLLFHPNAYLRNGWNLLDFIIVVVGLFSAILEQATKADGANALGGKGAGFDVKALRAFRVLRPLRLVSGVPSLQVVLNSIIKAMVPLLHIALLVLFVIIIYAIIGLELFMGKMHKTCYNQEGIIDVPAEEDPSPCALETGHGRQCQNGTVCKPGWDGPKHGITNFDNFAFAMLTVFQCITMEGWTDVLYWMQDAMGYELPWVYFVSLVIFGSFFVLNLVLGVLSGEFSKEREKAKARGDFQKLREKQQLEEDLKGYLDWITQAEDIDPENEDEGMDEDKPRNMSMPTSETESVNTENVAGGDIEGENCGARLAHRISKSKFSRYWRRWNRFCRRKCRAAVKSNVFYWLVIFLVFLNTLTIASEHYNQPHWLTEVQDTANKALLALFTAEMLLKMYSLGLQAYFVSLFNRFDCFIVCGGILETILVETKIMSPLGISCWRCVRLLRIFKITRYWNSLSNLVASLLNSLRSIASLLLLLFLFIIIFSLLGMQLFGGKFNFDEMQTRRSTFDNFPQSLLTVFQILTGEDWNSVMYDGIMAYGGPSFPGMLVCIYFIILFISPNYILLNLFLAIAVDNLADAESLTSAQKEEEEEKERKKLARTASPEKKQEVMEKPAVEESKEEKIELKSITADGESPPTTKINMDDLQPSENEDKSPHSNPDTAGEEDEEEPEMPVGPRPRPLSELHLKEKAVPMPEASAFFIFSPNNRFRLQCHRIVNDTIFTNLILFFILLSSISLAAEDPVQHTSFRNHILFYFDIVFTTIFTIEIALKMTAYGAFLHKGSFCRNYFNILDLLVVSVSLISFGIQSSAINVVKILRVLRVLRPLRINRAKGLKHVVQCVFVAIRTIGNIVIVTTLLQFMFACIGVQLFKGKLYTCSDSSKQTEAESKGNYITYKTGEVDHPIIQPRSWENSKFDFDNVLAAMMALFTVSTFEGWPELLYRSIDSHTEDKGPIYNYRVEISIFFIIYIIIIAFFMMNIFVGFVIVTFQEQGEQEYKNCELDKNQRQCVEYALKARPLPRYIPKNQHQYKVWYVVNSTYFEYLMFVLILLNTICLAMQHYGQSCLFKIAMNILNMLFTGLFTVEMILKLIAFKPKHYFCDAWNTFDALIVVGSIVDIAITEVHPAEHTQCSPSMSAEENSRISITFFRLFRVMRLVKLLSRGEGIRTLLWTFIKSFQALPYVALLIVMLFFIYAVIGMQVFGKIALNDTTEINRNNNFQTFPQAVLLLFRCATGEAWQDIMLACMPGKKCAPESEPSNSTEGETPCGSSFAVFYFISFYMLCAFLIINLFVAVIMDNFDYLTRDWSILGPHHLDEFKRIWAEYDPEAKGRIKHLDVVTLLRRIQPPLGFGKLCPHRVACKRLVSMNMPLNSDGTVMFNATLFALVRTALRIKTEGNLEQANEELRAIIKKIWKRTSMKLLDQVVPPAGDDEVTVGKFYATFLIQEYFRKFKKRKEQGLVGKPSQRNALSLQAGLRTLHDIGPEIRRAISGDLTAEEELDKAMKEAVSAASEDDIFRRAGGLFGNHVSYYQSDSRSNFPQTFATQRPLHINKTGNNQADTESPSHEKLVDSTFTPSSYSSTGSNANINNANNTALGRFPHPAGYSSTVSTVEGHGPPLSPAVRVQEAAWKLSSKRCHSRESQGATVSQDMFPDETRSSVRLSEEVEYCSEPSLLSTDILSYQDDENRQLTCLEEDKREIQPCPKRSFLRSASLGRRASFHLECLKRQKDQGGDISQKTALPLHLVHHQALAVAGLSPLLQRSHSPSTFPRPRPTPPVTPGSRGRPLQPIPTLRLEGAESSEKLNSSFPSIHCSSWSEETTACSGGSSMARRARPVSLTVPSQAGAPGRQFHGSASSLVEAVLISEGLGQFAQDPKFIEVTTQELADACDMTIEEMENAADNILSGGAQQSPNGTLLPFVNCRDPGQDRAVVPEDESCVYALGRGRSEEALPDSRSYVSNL

inhibition (INH) [1]: Not Active
inhibition (INH) [2]: Active
inhibition (INH) [3]: Not Active
SMILES: O=C(Nc1ccccc1)c1ccccc1OCc1nc2cc3cccnc3cc2nc1COc1ccccc1C(=O)Nc1ccccc1
Activity (A704 [4]): Active
Activity (A498 [5]): Active
Activity (HuP-T3): 50%
Activity (MeWo [6]): Active
Activity (U-87 MG): Active
Activity (A498 [7]): 50%
Activity (A704 [8]): 50%
Activity (SK-HEP1): Non-Toxic
Activity (MeWo [9]): Non-Toxic
inhibition at 72 h, 4 µM [10]: 20%
Activity (A498 [11]): Active
Activity (SK-N-SH): Active
Activity (HT-29): inactive
Activity (HCT-116): inactive
inhibition (INH) [12]: Not Active
